Results on one molecule are retold here after ChEMBL document CHEMBL4325822, “Discovery of a tetrazolyl β-carboline with in vitro and in vivo osteoprotective activity under estrogen-deficient conditions” (Medchemcomm, 2018).

Data set [1] concerns Rattus norvegicus. Kind of data set: Antiosteoporotic activity in Sprague-Dawley rat model of OVX-induced bone loss assessed as increase in femoral bone strength by measuring energy at 1 mg/kg, po via gavage for 12 weeks by 3 point bending test (reference value: 46.27 +/- 4.36 mJ). Format: functional.
For data set [2], the system named is Rattus norvegicus. Kind of data set: Antiosteoporotic activity in Sprague-Dawley rat model of OVX-induced bone loss assessed as mineral apposition rate at 5 mg/kg, po via gavage for 12 weeks by microcomputed tomographic analysis (reference value: 0.169 +/- 0.004 umeter/day). Format: functional. The gist of the method: (§1)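 Female Sprague-Dawley rats, 10-12 weeks old, ten per group, were ovariectomized and left 12 weeks for osteopenia. They were then dosed once daily by oral gavage for 12 weeks in 1% gum acacia vehicle. The estradiol arm received 100 µg·kg⁻¹ subcutaneously five days a week. Tetracycline and calcein were given intraperitoneally at 20 mg·kg⁻¹ each. Femur cross-sections (50 µm) were imaged by fluorescence microscopy for MAR and BFR.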

A short description of data set [3]: Toxicity in Sprague-Dawley rat model of OVX-induced bone loss assessed as luminal area at 5 mg/kg, po via gavage for 12 weeks (reference value: 0.01 +/- 0.0004 mm2). Format: organism-based. The conditions noted are these: in vivo, 2016 h.
Data set [4] can be described thus: Induction of osteoblast differentiation in Sprague-Dawley rat calvarial osteoblasts assessed as alkaline phosphatase activity after 48 hrs using PNPP as substrate by spectrophotometric method. The following applies: Rattus norvegicus, Sprague-Dawley, Calvarial osteoblast, 48 h; read-out: EC50. The data set is classed as functional, cell-based. The method, boiled down:
(§2)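 Calvarial osteoblasts at 2 × 10³ cells/well. Treated 48 h with varied concentrations in differentiation medium (5% charcoal-treated FBS, 10 mM β-glycerophosphate, 50 µg·mL⁻¹ ascorbic acid). Total ALP read with PNPP substrate at 405 nm. Cell-free wells check for compound interference with substrate or absorbance.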

The subject of data set [5] is Rattus norvegicus. Kind of data set: Upregulation of type-1 collagen mRNA expression in femur bone of Sprague-Dawley rat model of OVX-induced bone loss at 1 to 5 mg/kg, po via gavage for 12 weeks by qPCR analysis. The data set is classed as functional, organism-based. The gist of the method: (§3)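 Ovariectomized female SD rats, osteopenic after 12 weeks, dosed orally once daily for 12 weeks (1.0 or 5.0 mg·kg⁻¹·day⁻¹, 1% gum acacia vehicle); sham and OVX vehicle groups included. Femurs collected at sacrifice for qRT-PCR, analysed by the ΔΔCT method.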
(Real-time PCR tracks product formation cycle by cycle.)

The nature of data set [6]: Increase in OCN mRNA expression in Sprague-Dawley rat calvarial osteoblasts at 100 pM by RT-PCR method relative to control. The data set is classed as functional, Calvarial osteoblast. The method, boiled down:
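Primary calvarial osteoblasts were lysed in TRIzol after treatment, and total RNA was extracted. Transcripts were quantified by real-time PCR using the comparative CT (ΔΔCT) method.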

Data set [7] has as its system Calvarial osteoblast. The experiment in a line: Antioxidant activity in Sprague-Dawley rat calvarial osteoblasts assessed as inhibition of TNFalpha-induced intracellular ROS production at 100 pM after 24 hrs by DCFH-DA staining based fluorescence assay. Format: functional, cell-based. The gist of the method:
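Primary rat calvarial osteoblasts were treated 24 h, then washed twice with serum-free medium. DCFH-DA (10 µg·mL⁻¹) was added in medium with 2% serum, followed by 30 min in the dark. Fluorescence was read at Ex 485/Em 535 nm.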

Data set [8] deals with Rattus norvegicus. The experiment in a line: Upregulation of OCN mRNA expression in femur bone of Sprague-Dawley rat model of OVX-induced bone loss at 1 to 5 mg/kg, po via gavage for 12 weeks by qPCR analysis. The data set is classed as functional, organism-based. The method, boiled down: as §3
The test system of data set [9] is Rattus norvegicus. Kind of data set: Antiosteoporotic activity in Sprague-Dawley rat model of OVX-induced bone loss assessed as protection against microarchitectural deterioration by measuring trabecular number at 5 mg/kg, po via gavage for 12 weeks by microcomputed tomographic analysis (reference value: 0.56 +/- 0.06 /millimeter). The data set is classed as functional. The gist of the method:
(§4)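 Adult female Sprague-Dawley rats were ovariectomized and left 12 weeks to become osteopenic. They then received 12 weeks of once-daily oral gavage (1% gum acacia vehicle) or subcutaneous estradiol, five days a week. Femurs were collected at sacrifice and scanned by micro-CT for BMD and trabecular microarchitecture. Ten rats per group; mean ± SEM.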

A short description of data set [10]: Hepatotoxicity in Sprague-Dawley rat model of OVX-induced bone loss assessed as morphological changes in liver at 1 to 5 mg/kg, po via gavage for 12 weeks by hematoxylin and eosin staining based assay. The data set is classed as toxicity, organism-based. The following applies: in vivo, 2016 h. The gist of the method: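 Liver samples from ovariectomized rats after 12 weeks of treatment were dehydrated in isopropanol, cleared in xylene and paraffin-embedded. Transverse 5 µm sections were stained with hematoxylin and eosin and imaged.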

Data set [11] deals with Calvarial osteoblast. The experiment in a line: Induction of osteoblast proliferation in Sprague-Dawley rat calvarial osteoblasts at 0.000001 to 1 uM after 48 hrs BrdU incorporation assay. The data set is classed as functional, cell-based. The method, boiled down:
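2 × 10³ cells/well in duplicate plates, one for cell number and one for BrdU. Cells treated 48 h in differentiation medium, then BrdU added for a further 24 h. Fixed cells get anti-BrdU (1 h RT), then peroxidase secondary (30 min), TMB (30 min, dark), stop, read at 450 nm. Result given as BrdU(+) osteoblasts, % of total.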
For orientation: Uptake of a labelled nucleoside into DNA is a usual measure of proliferation.

Data set [12] is described as follows: Induction of osteoblast differentiation in Sprague-Dawley rat calvarial osteoblasts assessed as alkaline phosphatase activity at 100 pM after 48 hrs using PNPP as substrate by spectrophotometric method relative to control. The data set is classed as functional. The gist of the method:
as §2

The subject of data set [13] is Rattus norvegicus. Kind of data set: Antiosteoporotic activity in Sprague-Dawley rat model of OVX-induced bone loss assessed as protection against microarchitectural deterioration by measuring trabecular separation at 1 mg/kg, po via gavage for 12 weeks by microcomputed tomographic analysis (reference value: 1.31 +/- 0.06 millimeter). The data set is classed as functional. The method, boiled down:
as §4

Data set [14] can be described thus: Toxicity in Sprague-Dawley rat model of OVX-induced bone loss assessed as total uterine area at 1 mg/kg, po via gavage for 12 weeks (reference value: 0.11 +/- 0.003 mm2). The data set is classed as organism-based. The conditions noted are these: in vivo, 2016 h.
The test system of data set [15] is Rattus norvegicus. Kind of data set: Antiosteoporotic activity in Sprague-Dawley rat model of OVX-induced bone loss assessed as increase in mineralization at 1 to 5 mg/kg, po via gavage for 12 weeks measured 18 days post last dose by alizarin red-S staining based assay relative to control. Format: functional. The method, boiled down:
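After 12 weeks of in vivo treatment of ovariectomized rats, femoral bone marrow was flushed. It was cultured 18 days in differentiation medium (10 nM dexamethasone, 10 mM β-glycerophosphate, 50 µg·mL⁻¹ ascorbic acid). Mineralized nodules were stained with alizarin red-S, and the stain was extracted for quantitation.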

The subject of data set [16] is Rattus norvegicus. The experiment in a line: Antiosteoporotic activity in Sprague-Dawley rat model of OVX-induced bone loss assessed as bone formation rate at 5 mg/kg, po via gavage for 12 weeks by microcomputed tomographic analysis (reference value: 0.171 +/- 0.005 um3/um2/day). Format: functional. The method, boiled down:
as §1

Data set [17] relates to Rattus norvegicus. The experiment in a line: Antiosteoporotic activity in Sprague-Dawley rat model of OVX-induced bone loss assessed as restoration of bone mineral density loss in femur bone at 1 to 5 mg/kg po via gavage for 12 weeks by microcomputed tomographic analysis relative to control. Format: functional. The gist of the method:
as §4

Data set [18] is described as follows: Toxicity in Sprague-Dawley rat model of OVX-induced bone loss assessed as uterine weight at 5 mg/kg, po via gavage for 12 weeks (reference value: 0.12 +/- 0.02 g). The data set is classed as organism-based. The following applies: in vivo, 2016 h.
Data set [19] concerns Rattus norvegicus. The experiment in a line: Antiosteoporotic activity in Sprague-Dawley rat model of OVX-induced bone loss assessed as increase in serum PINP level at 1 to 5 mg/kg, po via gavage for 12 weeks by ELISA. The data set is classed as functional, organism-based. The method, boiled down:
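Ovariectomy model as above: 12 weeks of osteopenia, then 12 weeks of daily gavage or subcutaneous estradiol. Serum was separated at autopsy, and CTX and PINP were measured by ELISA kits.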

As usually defined, the EC50 is the concentration at which the effect is half-maximal. By Emax is commonly meant the size of the effect at its maximum, as opposed to the concentration needed.

Calls of active or inactive are those of the source. The calls are words filed in the database; no cut-off is given here.

Regarding `CCOC(=O)c1cc2c([nH]c3ccccc32)c(C(c2nnnn2C(C)(C)C)N2CCN(C)CC2)n1` (centres undefined), the Activity was 70.55 mJ with Rattus norvegicus [1]; 0.92 micrometer/day with Rattus norvegicus [2]; 0.012 mm2 in data set [3]; 1.38 /millimeter in the data set with Rattus norvegicus [9]; “Non-Toxic” in data set [10]; 0.73 mm in the data set with Rattus norvegicus [13]. Besides, the Activity was 0.14 mm2 in [14], 0.98 um3/um2/day in the data set with Rattus norvegicus [16], 46% with Rattus norvegicus [17] and 0.12 g in data set [18]. In addition, the EC50 in data set [4] came out at 900 nM. The outcome in the data set on Rattus norvegicus [5], in the data set on Rattus norvegicus [8], with Calvarial osteoblast [11] and with Rattus norvegicus [19] was Active. Further, the “fold change (FC)” value in data set [6] is listed as 1.8 - 4.6; in the data set on Rattus norvegicus [15], 1.4 - 1.5. Moreover, in the data set with Calvarial osteoblast [7], the inhibition entry is “Active”. For the same molecule, in data set [12], the Emax at 0.0001 µM came to 89%.
